Laboratory results taken from publication PMC5844354 (Chembiochem : a European journal of chemical biology, 2018).

Experiments:
Fis1 [1] = target: T1, Fis1 (Homo sapiens, UniProt Q9Y3D6); assay: Mass spectrometry of Fis1 with interfering compounds; settings: from apo Fis1 14 487.2 Da; suggests direct chemical modification
T1 sequence (Q9Y3D6 1-125): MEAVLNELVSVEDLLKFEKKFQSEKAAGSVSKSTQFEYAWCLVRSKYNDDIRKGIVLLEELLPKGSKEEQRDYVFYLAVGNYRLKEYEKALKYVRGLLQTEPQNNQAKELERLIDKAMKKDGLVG

Fis1 [2] = target: T1, Fis1; format: binding; settings: for nonspecific NMR crosspeak broadening of Fis1: 1 mM compound, 50 μM 15N-Fis1, SOFAST-HMQC; for binding to Fis1 in library screen: 1 mM fragment, 352-fragment library screen
In short: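 Human Fis1 cytosolic domain (residues 1–125), His₆-SUMO fusion, expressed in ¹⁵N minimal medium and Ni-affinity purified. Buffer was 50 mM sodium phosphate pH 7.0, 175 mM NaCl, 2 mM DTT, 10% D₂O. Library screen: 352 fragments pooled six per sample, 1 mM each, 97 μM protein, 3% [D₆]DMSO, hits at +1 σ. Follow-up: single fragments at 1 mM with 50 μM protein. ¹H,¹⁵N SOFAST-HMQC at 25°C.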

CXCL12 = CXCL12 (Homo sapiens, UniProt P48061); assay: 2D protein-detected NMR of individual compounds at 1 mM against 15N-CXCL12; format: binding; settings: 1 mM compound, 100 μM 15N-CXCL12, SOFAST-HMQC
CXCL12, sequence (P48061 22-89 limits assumed): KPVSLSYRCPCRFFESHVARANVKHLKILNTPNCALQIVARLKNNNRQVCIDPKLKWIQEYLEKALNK
In short: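 Commercial recombinant human ¹⁵N-CXCL12. Each test compound was screened singly: 1 mM final in 0.5% (v/v) [D₆]DMSO, 99.5 μM final protein, with a DMSO control. Buffer was 50 mM sodium phosphate pH 6.0, 0.02% sodium azide, 10% D₂O. ¹H,¹⁵N SOFAST-HMQC at 25°C and 600 MHz with cryoprobe; 16 scans, 1024 × 210 complex points. Spectra were overlaid on the DMSO control.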

[3] = target: first bromodomain of BRD4; settings: cited from earlier work
BRD4(BD2) = BRD4(BD2) (Homo sapiens, UniProt O60885); assay: NMR titration; format: binding

## Cc1cc(O)ccc1O [2-methylbenzene-1,4-diol]
Fis1 [1]
  mass shift of Fis1: 119.7 Da

## Nc1ccc(O)cc1 [4-aminophenol]
Fis1 [2]
  nonspecific NMR crosspeak broadening of Fis1: did not induce nonspecific NMR crosspeak broadening

## Nc1cc2ccccc2cc1O [3-amino-2-naphthol]
Fis1 [2]
  binding to Fis1 in library screen: none of which bound appreciably

## O=C1c2ccccc2C(=O)C1(O)O [ninhydrin]
Fis1 [2]
  nonspecific NMR crosspeak broadening of Fis1: induce nonspecific NMR crosspeak broadening across all targets screened
CXCL12
  nonspecific NMR crosspeak broadening of CXCL12: induce nonspecific NMR crosspeak broadening across all targets screened

## Nc1cccc2cccc(N)c12 [1,8-diaminonaphthalene]
Fis1 [2]
  binding to Fis1 in library screen: none of which bound appreciably

## NS(=O)(=O)c1ccc2ccccc2c1 [naphthalene-2-sulfonamide]
Fis1 [2]
  binding to Fis1 in library screen: none of which bound appreciably

## CC(=O)Nc1ccc(O)cc1 [acetaminophen]
[3]
  Kd: 290 µM
BRD4(BD2)
  Kd: 1600 µM
